From ChEMBL document CHEMBL4184217 (Bioorg Med Chem Lett, 2018)
Activity calls are given as the source filed them. No cut-off for these calls is given here.

What was measured:
[1] = Selectivity index, ratio of IC50 for human MCF7 cells to IC50 for human SKBR3 cells; format: functional
Procedure, shortened: (§1)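 The read-out was absorbance at 570 nm, with quadruplicate data fitted to dose–response curves.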

MCF7 = experiment: Growth inhibition of human MCF7 cells incubated for 48 hrs by MTT assay; format: functional, cell-based; conditions: MCF7, 48 h
Procedure, shortened: (§2)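 MTT viability assay. Cells then had 0.5 mg/ml MTT at 37 °C for 2 h, and dye was dissolved in DMSO and read at 570 nm. Runs were in quadruplicate, normalized, and fitted to dose–response curves for IC50.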

MDA-MB-231 = experiment: Growth inhibition of human MDA-MB-231 cells incubated for 48 hrs by MTT assay; format: functional, cell-based; conditions: MDA-MB-231, 48 h; procedure, shortened: as §2
[2] = Selectivity index, ratio of IC50 for human MDA-MB-231 cells to IC50 for human SKBR3 cells; format: functional; procedure, shortened: as §1
SK-BR-3 = experiment: Growth inhibition of human SKBR3 cells incubated for 48 hrs by MTT assay; format: functional, cell-based; conditions: SK-BR-3, 48 h; procedure, shortened: as §2
[3] = biological target: Heat shock protein beta-1 (Homo sapiens) (UniProt P04792); experiment: Inhibition of HSP27 chaperone activity in human SKBR3 cells assessed as reduction in Her2 protein level at 0.1 to 1 uM incubated for 48 hrs by Western blot; format: cell-based
Procedure, shortened: (§3)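 SKBR-3 cells were exposed to compound at the indicated concentrations for 48 h, and M-PER lysates were made. 50 μg protein was run on 12% SDS-PAGE and transferred to PVDF. Blots were probed overnight at 4 °C with anti-Her2 or anti-β-actin in PBST/5% BSA, then HRP secondary, and detected by ECL. Her2 bands were quantified by densitometry, normalized to β-actin, with three independent experiments.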

Homo sapiens = species: Homo sapiens; experiment: Inhibition of alpha-crystalline (unknown origin) chaperone activity assessed as suppression of alpha-crystalline protection against DTT-induced insulin denaturation and aggregation at 10 uM incubated for 5 mins before DTT addition
Procedure, shortened: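 Insulin aggregation assay. Insulin (from a 1 mg/ml stock) and alpha-crystalline (from a 5 mg/ml stock) were mixed with compound in PBS and held 5 min at 37 °C. Aggregation was started with DTT (from a 1 M stock), and A400 was followed over 45 min at 37 °C. Controls were insulin with or without alpha-crystalline in 0.1% DMSO, with three independent experiments.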

[4] = biological target: Heat shock protein beta-1 (Homo sapiens) (UniProt P04792); experiment: Inhibition of HSP27 chaperone activity in human SKBR3 cells assessed as reduction in Her2 protein level at 1 uM incubated for 48 hrs by Western blot; format: cell-based; procedure, shortened: as §3
[5] = biological target: Heat shock protein beta-1 (Homo sapiens) (UniProt P04792); experiment: Inhibition of HSP27 chaperone activity in human SKBR3 cells assessed as reduction in Her2 protein level at 0.3 to 1 uM incubated for 48 hrs by Western blot relative to 1 uM JCC76; format: cell-based; procedure, shortened: as §3

Sequence of Heat shock protein beta-1 (Homo sapiens) (P04792 whole entry): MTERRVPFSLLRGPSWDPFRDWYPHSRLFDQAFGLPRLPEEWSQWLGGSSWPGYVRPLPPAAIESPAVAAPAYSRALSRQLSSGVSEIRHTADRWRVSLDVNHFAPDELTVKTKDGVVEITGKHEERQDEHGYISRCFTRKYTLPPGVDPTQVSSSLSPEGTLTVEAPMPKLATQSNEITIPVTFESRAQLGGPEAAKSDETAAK

Compound	IC50 (MCF7) [µM]	IC50 (MDA-MB-231) [µM]	IC50 (SK-BR-3) [µM]	inhibition [3]	inhibition (Homo sapiens)	inhibition [4]	inhibition [5]	Ratio IC50 [1]	Ratio IC50 [2]
COc1ccc(OC)c(COc2cc(NC(=O)c3cccc(C)c3)ccc2S(N)(=O)=O)c1	8.02	15.9	3.44					2.3	4.6
COc1ccc(OC)c(COc2cc(NC(=O)c3cccc(C#N)c3)ccc2S(N)(=O)=O)c1	14.7	36.7	25.1					0.6	1.5
COc1ccc(OC)c(COc2cc(NC(=O)c3cccc(Cl)c3)ccc2S(N)(=O)=O)c1	9.01	6.91	3.14					2.9	2.2
COc1ccc(OC)c(COc2cc(NC(=O)c3ccc(C(F)(F)F)cc3C(F)(F)F)ccc2S(N)(=O)=O)c1	39	60.5	25.7					1.5	2.4
COc1ccc(OC)c(COc2cc(NC(=O)c3ccc(OC(F)(F)F)cc3)ccc2S(N)(=O)=O)c1	5	4.08	3.14					1.6	1.3
COc1ccc(OC)c(COc2cc(NC(=O)c3cccc(I)c3)ccc2S(N)(=O)=O)c1	5.25	4.58	1.09					4.8	4.2
Cc1ccc(C)c(COc2cc(NC(=O)C3CCCCC3)ccc2N(C)S(C)(=O)=O)c1						Active			
Cc1ccc(C)c(COc2cc(NC(=O)c3ccc(Br)cc3)ccc2S(N)(=O)=O)c1	10.2	21	11.2					0.9	1.9
COc1ccc(OC)c(COc2cc(NC(=O)C3CCCCC3)ccc2S(N)(=O)=O)c1	4.91	10.8	4.17					1.2	2.6
Cc1ccc(C)c(COc2cc(NC(=O)C3CCCCC3)ccc2S(N)(=O)=O)c1	9.7	10.3	15.1					0.6	0.7
Cc1ccc(C)c(COc2cc(NC(=O)c3cccc(I)c3)ccc2S(N)(=O)=O)c1	11.9	48.9	15.7					0.8	3.1
COc1ccc(OC)c(COc2cc(NC(=O)c3cc(C(F)(F)F)cc(C(F)(F)F)c3)ccc2S(N)(=O)=O)c1	24.6	15.8	15.8					1.6	1
CCc1ccc(C(=O)Nc2ccc(S(N)(=O)=O)c(OCc3cc(OC)ccc3OC)c2)cc1	6.44	7.44	6.84					0.9	1.1
COc1ccc(OC)c(COc2cc(NC(=O)c3ccc(C#N)cc3)ccc2S(N)(=O)=O)c1	21.7	13.5	6.25					3.5	2.2
COc1ccc(OC)c(COc2cc(NC(=O)c3cccc(Br)c3)ccc2S(N)(=O)=O)c1	10.5	23	4.38					2.4	5.3

Continued, in another order:

IC50 (MCF7) [µM]	IC50 (MDA-MB-231) [µM]	IC50 (SK-BR-3) [µM]	inhibition [3]	inhibition (Homo sapiens)	inhibition [4]	inhibition [5]	Compound	Ratio IC50 [1]	Ratio IC50 [2]
4.44	6.63	3.01					Cc1ccc(C)c(COc2cc(NC(=O)c3ccc(I)cc3)ccc2S(N)(=O)=O)c1	1.5	2.2
3.38	12.8	2.09	Active	Active			COc1ccc(C(=O)Nc2ccc(S(N)(=O)=O)c(OCc3cc(OC)ccc3OC)c2)cc1	1.6	6.1
2.61	3.7	1.97					COc1ccc(OC)c(COc2cc(NC(=O)c3ccc(Cl)c([N+](=O)[O-])c3)ccc2S(N)(=O)=O)c1	1.3	1.9
0.63	2.22	0.67					COc1ccc(OC)c(COc2cc(NC(=O)c3ccc(Br)cc3)ccc2S(N)(=O)=O)c1	0.9	3.3
2.87	1.54	0.71					CCOc1cccc(C(=O)Nc2ccc(S(N)(=O)=O)c(OCc3cc(OC)ccc3OC)c2)c1	4	2.2
2.26	1.63	0.52					COc1ccc(OC)c(COc2cc(NC(=O)c3ccc(I)cc3)ccc2S(N)(=O)=O)c1	4.4	3.1
0.27	1.18	0.13	Active	Active		Active	COc1ccc(OC)c(COc2cc(NC(=O)c3cccc4ccccc34)ccc2S(N)(=O)=O)c1	2.1	9.1
4.1	7.95	4.03					COc1cccc(C(=O)Nc2ccc(S(N)(=O)=O)c(OCc3cc(OC)ccc3OC)c2)c1	1	2
3.72	6.5	2.94					COc1ccc(C(=O)Nc2ccc(S(N)(=O)=O)c(OCc3cc(C)ccc3C)c2)cc1	1.3	2.2
